The values that follow come from ChEMBL document CHEMBL3097988, “Synthesis and characterization of new N-(4-(4-chloro-1H-imidazol-1-yl)-3-methoxyphenyl)amide/sulfonamide derivatives as possible antimicrobial and antitubercular agents” (2014).

Molecules are shown by their SMILES. Converted amounts (≈) assume the structure as drawn.

Holding throughout (assay type): functional
In assay [1] the test system is Staphylococcus aureus. As to the kind of experiment: Ratio of ciprofloxacin MIC to compound MIC for Staphylococcus aureus ATCC 25923.
The subject of assay [2] is Mycobacterium tuberculosis. As to the kind of experiment: Antimicrobial activity against Mycobacterium tuberculosis H37Rv ATCC 27294 at 1 to 100 ug/ml after 7 days by resazurin assay. The method, boiled down:
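Preliminary screen at three concentrations (1, 10 and 100) by resazurin microtitre assay. Cultures were grown in Middlebrook 7H9 with 10% OADC, and compounds came from 2 mg/mL DMF stocks with DMF controls. Plates were incubated 7 days at 37 °C, and resazurin colour was read after 1 h. Inhibition was scored as no blue-to-pink change.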

The test system of assay [3] is Mycolicibacterium smegmatis. Kind of assay: Antimicrobial activity against Mycobacterium smegmatis (MC2) ATCC 19420 after 7 days by resazurin assay. The settings on record: (MC2) ATCC 19420, 168 h.
The test system of assay [4] is Mycobacterium tuberculosis. Kind of assay: Antimicrobial activity against Mycobacterium tuberculosis H37Rv ATCC 27294 after 7 days by resazurin assay. The settings on record: H37Rv ATCC 27294, 168 h. In a few lines:
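Resazurin microtitre assay. Cultures were grown in Middlebrook 7H9 with 10% OADC and added to fresh medium in 96-well plates. Test compounds came from 2 mg/mL DMF stocks, with DMF-only controls. Plates were incubated 7 days at 37 °C, then resazurin was added and read after 1 h at 37 °C. MIC was the lowest concentration preventing the blue-to-pink change.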

The subject of the next assay is Rhizopus. Kind of assay: Antimicrobial activity against Rhizopus sp. after 3 to 4 days by serial plate dilution method. The method, boiled down:
(§1)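 Fungal MIC by serial plate dilution. Sabouraud agar (peptone, D-glucose, agar; pH 5.7) plates seeded with saline spore suspension, dried 1 h at 37 °C. Wells punched and filled with compound in DMSO; DMSO-only control. Triplicate plates held 3–4 days at 37 °C; inhibition zone diameter measured. Amphotericin B positive control. Tested range […] per mL.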

Another assay has as its system Aspergillus flavus. Kind of assay: Antimicrobial activity against Aspergillus flavus after 3 to 4 days by serial plate dilution method. The method, boiled down: as §1
The next assay deals with Candida albicans. Kind of assay: Antimicrobial activity against Candida albicans after 3 to 4 days by serial plate dilution method. The method, boiled down: as §1
The subject of assay [5] is Klebsiella pneumoniae. Kind of assay: Antimicrobial activity against Klebsiella pneumoniae ATCC 13883 after 16 to 18 hrs by serial plate dilution method. In a few lines: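 Bacterial MIC by serial dilution in Mueller-Hinton broth adjusted to pH 5.0 with phosphate buffer. Tubes inoculated with standardized bacterial suspension, incubated 16–18 h at 37 °C. MIC read as lowest concentration with no visible growth. Range […] per mL. DMSO as negative control, ciprofloxacin as positive control.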

The next assay relates to Escherichia coli. As to the kind of experiment: Antimicrobial activity against Escherichia coli ATCC 25922 after 16 to 18 hrs by […].
The subject of assay [6] is Staphylococcus aureus. Kind of assay: Antimicrobial activity against Staphylococcus aureus ATCC 25923 after 16 to 18 hrs by […].
Assay [7] has as its system Mycolicibacterium fortuitum. Kind of assay: Antimicrobial activity against Mycobacterium fortuitum ATCC 19542 after 7 days by resazurin assay. The settings on record: ATCC 19542, 168 h.
For assay [8], the system named is Klebsiella pneumoniae. As to the kind of experiment: Ratio of ciprofloxacin MIC to compound MIC for Klebsiella pneumoniae ATCC 13883.

On to `COc1cc(NS(=O)(=O)c2cc(F)cc(C(F)(F)F)c2)ccc1-n1cnc(Cl)c1`, for which the Ratio in the assay with Staphylococcus aureus [1] and in the assay on Klebsiella pneumoniae [8] was 1 each time. For the same compound, the “inhibition (INH)” value in assay [2] worked out at 95%. In addition, the MIC in assay [3] came out at 10 µg/mL (≈ 22.2 µM); in assay [4] it was 0.625 µg/mL (≈ 1.39 µM); in the assay on Rhizopus, 16 µg/mL (≈ 35.6 µM); against Aspergillus flavus, 8 µg/mL (≈ 17.8 µM); in the assay on Candida albicans it was 8 µg/mL (≈ 17.8 µM); against Klebsiella pneumoniae [5] it was 8 µg/mL (≈ 17.8 µM). In addition, the values for the MIC (in the assay on Escherichia coli; against Staphylococcus aureus [6]; in assay [7]) were 4 µg/mL (≈ 8.89 µM), 4 µg/mL (≈ 8.89 µM) and 10 µg/mL (≈ 22.2 µM), respectively.
Regarding `COc1cc(NS(=O)(=O)c2ccc(C(F)(F)F)cc2)ccc1-n1cnc(Cl)c1`, the Ratio in the assay with Staphylococcus aureus [1] and with Klebsiella pneumoniae [8] was 1 throughout. Further, the “inhibition (INH)” value in assay [2] is 95%. Besides, the minimal inhibitory concentration (MIC) in [3] stood at 1.25 µg/mL (≈ 2.89 µM); in assay [4], 0.625 µg/mL (≈ 1.45 µM); in the assay with Rhizopus, 16 µg/mL (≈ 37.1 µM); in the assay with Aspergillus flavus, 16 µg/mL (≈ 37.1 µM); in the assay on Candida albicans, 8 µg/mL (≈ 18.5 µM); in the assay on Klebsiella pneumoniae [5], 8 µg/mL (≈ 18.5 µM). The MIC in the assay on Escherichia coli was 16 µg/mL (≈ 37.1 µM); in the assay on Staphylococcus aureus [6], 4 µg/mL (≈ 9.26 µM); in assay [7], 10 µg/mL (≈ 23.2 µM).
As to `COc1cc(NS(=O)(=O)c2c(F)ccc(C(F)(F)F)c2Cl)ccc1-n1cnc(Cl)c1`, the Ratio with Staphylococcus aureus [1] and in the assay on Klebsiella pneumoniae [8] was 1 each time. Also, the “inhibition (INH)” value in assay [2] is recorded as 90%. Besides, the minimal inhibitory concentration (MIC) turned out to be 1.25 µg/mL (≈ 2.58 µM) in assay [3]; 0.625 µg/mL (≈ 1.29 µM) in assay [4]; 16 µg/mL (≈ 33 µM) against Rhizopus; 16 µg/mL (≈ 33 µM) with Aspergillus flavus; 8 µg/mL (≈ 16.5 µM) against Candida albicans; 8 µg/mL (≈ 16.5 µM) in the assay on Klebsiella pneumoniae [5]. Besides, the MIC against Escherichia coli was 4 µg/mL (≈ 8.26 µM); with Staphylococcus aureus [6], 4 µg/mL (≈ 8.26 µM); in [7], 10 µg/mL (≈ 20.7 µM).
